According to ChEMBL document CHEMBL4330056, “Synthesis and Cytotoxic and Antiviral Profiling of Pyrrolo- and Furo-Fused 7-Deazapurine Ribonucleosides” (J Med Chem, 2018):
pEC50, pIC50: −log10 of the molar value. Calls of active or inactive are those of the source. The rule behind the calls is not given here.

Legend:
Hepatitis C virus [1] = assay: Antiviral activity against Hepatitis C virus genotype 2a infected in human Huh-luc replicon cells after 3 days by luciferase assay; type: functional, organism-based, Hepacivirus hominis; conditions: subtype 2a, 72 h
MRC5 = assay: Antiproliferative activity against human MRC5 cells after 3 days by MTS assay; conditions: MRC5, 72 h
CCRF-CEM = assay: Antiproliferative activity against human CCRF-CEM cells after 3 days by MTS assay; type: functional, cell-based; conditions: 72 h
HepG2 = assay: Antiproliferative activity against human HepG2 cells after 72 hrs by XTT assay; type: functional, cell-based; conditions: HepG2, 72 h
K562 = assay: Antiproliferative activity against human K562 cells after 3 days by MTS assay; type: functional, cell-based; conditions: K562, 72 h
Influenza A virus = assay: Antiviral activity against Influenza A virus (A/Mexico/4108/2009(H1N1)) infected in MDCK cells assessed as inhibited virus-induced cytopathic effect incubated for 2 days by XTT assay; type: functional, organism-based
HL-60 = assay: Antiproliferative activity against human HL60 cells after 72 hrs by XTT assay; type: functional, cell-based; conditions: HL-60, 72 h
BJ = assay: Antiproliferative activity against human BJ cells after 3 days by MTS assay; conditions: 72 h
HeLa S3 = assay: Antiproliferative activity against human HeLaS3 cells after 72 hrs by XTT assay; type: functional, cell-based; conditions: HeLa S3, 72 h
[2] = Antiproliferative activity against human K562-TAX cells after 3 days by MTS assay; type: functional, cell-based; conditions: 72 h
U2OS = assay: Antiproliferative activity against human U2OS cells after 3 days by MTS assay; type: functional, cell-based; conditions: 72 h
dengue virus type 2 = assay: Antiviral activity against Dengue virus 2 Thailand/16681/84 infected in African green monkey Vero cells assessed as inhibition of virus replication incubated for 3 days by fluorescence microscopy; type: functional, organism-based
HCT-116 [3] = assay: Antiproliferative activity against human HCT116 cells after 3 days by MTS assay; type: functional, cell-based; conditions: HCT-116, 72 h
HCT-116 [4] = assay: Antiproliferative activity against p53 gene knocked out human HCT116 cells after 3 days by MTS assay; type: functional, cell-based; conditions: HCT-116, 72 h
Hepatitis C virus [5] = assay: Antiviral activity against Hepatitis C virus genotype 1b infected in human Huh-luc replicon cells after 3 days by luciferase assay; type: functional, organism-based, Hepacivirus hominis; conditions: subtype 1b, 72 h
Human alphaherpesvirus 1 = assay: Antiviral activity against human herpesvirus 1 HF infected in African green monkey Vero cells assessed as inhibited virus-induced cytopathic effect incubated for 3 days by XTT assay; type: functional, organism-based
[6] = Antiproliferative activity against human CEM-DNR-bulk cells after 3 days by MTS assay; conditions: 72 h
Human orthopneumovirus = assay: Antiviral activity against Human respiratory syncytial virus A2 infected in Hep2 cells assessed as reduction in virus-induced cytopathic effect incubated for 4 days by CellTiter-Glo viability reagent based assay; type: functional, organism-based
Adenosine kinase [7] = biological target: T1, Adenosine kinase (Homo sapiens, UniProt P55263); assay: Substrate activity at recombinant human ADK assessed as compound phosphorylation at 50 uM after 20 mins in presence of [3H]-adenosine by UPLC; type: ADME
[8] = Cytotoxicity against human Hep2 cells assessed as reduction in cell viability after 3 days by CellTiter-Glo assay; type: cell-based; conditions: HEp-2 cells
Coxsackievirus B3 = assay: Antiviral activity against Human coxsackie B3 Nancy infected in human HeLa cells assessed as inhibited virus-induced cytopathic effect incubated for 2 days by XTT assay; type: functional, organism-based
A549 = assay: Antiproliferative activity against human A549 cells after 3 days by MTS assay; type: functional, cell-based; conditions: A549, 72 h
Adenosine kinase [9] = biological target: T1, Adenosine kinase; assay: Inhibition of recombinant human ADK using [3H]-adenosine as substrate after 20 mins by TLC scanner-based analysis relative to control
Outline: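 ADK inhibition: 50 μM adenosine substrate with 10 μM test compound and 97 ng enzyme, 20 min at 37 °C.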

T1 sequence (P55263 whole entry): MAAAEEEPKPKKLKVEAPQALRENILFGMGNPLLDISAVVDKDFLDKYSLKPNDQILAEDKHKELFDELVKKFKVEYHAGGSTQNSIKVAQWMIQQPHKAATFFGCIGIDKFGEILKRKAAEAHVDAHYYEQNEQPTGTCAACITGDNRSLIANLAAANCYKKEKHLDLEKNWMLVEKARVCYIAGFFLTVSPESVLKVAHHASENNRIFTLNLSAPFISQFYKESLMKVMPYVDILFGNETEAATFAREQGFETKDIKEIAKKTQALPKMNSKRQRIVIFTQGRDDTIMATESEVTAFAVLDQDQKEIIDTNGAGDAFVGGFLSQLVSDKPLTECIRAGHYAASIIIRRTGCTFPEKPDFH

## Cn1ccc2c3c(-c4cc5ccccc5o4)ncnc3n([C@@H]3O[C@H](CO)[C@@H](O)[C@H]3O)c21
Hepatitis C virus [1]
  pEC50: 4.81
MRC5
  pIC50: 4.34
CCRF-CEM
  pIC50: 5.02
HepG2
  pIC50: < 4.30
K562
  pIC50: 4.65
Influenza A virus
  Activity: inactive
HL-60
  pIC50: < 4.30
BJ
  pIC50: 4.35
HeLa S3
  pIC50: < 4.30
[2]
  pIC50: 4.64
U2OS
  pIC50: 4.54
Dengue virus type 2
  Activity: inactive
HCT-116 [3]
  pIC50: 4.44
HCT-116 [4]
  pIC50: 4.44
Hepatitis C virus [5]
  pEC50: 5.11
Human alphaherpesvirus 1
  Activity: inactive
[6]
  pIC50: 4.51
Human orthopneumovirus
  Activity: inactive
Adenosine kinase [7]
  Activity: 0%
[8]
  CC50 at 72 h: 27.5 to 29.1 µM
Coxsackievirus B3
  Activity: inactive
A549
  pIC50: 4.45
Adenosine kinase [9]
  pIC50: 6.33

## Cn1ccc2c1c1c(-c3cc4ccccc4o3)ncnc1n2[C@@H]1O[C@H](CO)[C@@H](O)[C@H]1O
Hepatitis C virus [1]
  pEC50: 4.49
MRC5
  pIC50: < 4.30
CCRF-CEM
  pIC50: 4.78
HepG2
  pIC50: < 4.30
K562
  pIC50: < 4.30
Influenza A virus
  Activity: inactive
HL-60
  pIC50: < 4.30
BJ
  pIC50: < 4.30
HeLa S3
  pIC50: < 4.30
[2]
  pIC50: 4.53
U2OS
  pIC50: 4.36
Dengue virus type 2
  Activity: inactive
HCT-116 [3]
  pIC50: 4.34
HCT-116 [4]
  pIC50: 4.32
Hepatitis C virus [5]
  pEC50: 5.80
Human alphaherpesvirus 1
  Activity: inactive
[6]
  pIC50: 4.53
Human orthopneumovirus
  Activity: inactive
Adenosine kinase [7]
  Activity: 0%
[8]
  CC50 at 72 h: 26.9 to 44.4 µM
Coxsackievirus B3
  Activity: inactive
A549
  pIC50: < 4.30
Adenosine kinase [9]
  pIC50: 6.52

## CN(C)c1ncnc2c1c1occc1n2[C@@H]1O[C@H](CO)[C@@H](O)[C@H]1O
Hepatitis C virus [1]
  pEC50: < 4.35
MRC5
  pIC50: < 4.30
CCRF-CEM
  pIC50: < 4.30
HepG2
  pIC50: < 4.30
K562
  pIC50: < 4.30
Influenza A virus
  Activity: inactive
HL-60
  pIC50: < 4.30
BJ
  pIC50: < 4.30
HeLa S3
  pIC50: < 4.30
[2]
  pIC50: < 4.30
U2OS
  pIC50: < 4.30
Dengue virus type 2
  Activity: inactive
HCT-116 [3]
  pIC50: < 4.30
HCT-116 [4]
  pIC50: < 4.30
Hepatitis C virus [5]
  pEC50: < 4.35
Human alphaherpesvirus 1
  Activity: inactive
[6]
  pIC50: < 4.30
Human orthopneumovirus
  Activity: inactive
Adenosine kinase [7]
  Activity: 7%
[8]
  CC50 at 72 h: > 44.4 µM
Coxsackievirus B3
  Activity: inactive
A549
  pIC50: < 4.30
Adenosine kinase [9]
  pIC50: < 5.00

## CSc1ncnc2c1c1ccn(C)c1n2[C@@H]1O[C@H](CO)[C@@H](O)[C@H]1O
Hepatitis C virus [1]
  pEC50: 4.77
MRC5
  pIC50: < 4.30
CCRF-CEM
  pIC50: 4.59
HepG2
  pIC50: < 4.30
K562
  pIC50: 4.74
Influenza A virus
  Activity: inactive
HL-60
  pIC50: < 4.30
BJ
  pIC50: < 4.30
HeLa S3
  pIC50: < 4.30
[2]
  pIC50: 4.52
U2OS
  pIC50: 4.56
Dengue virus type 2
  Activity: inactive
HCT-116 [3]
  pIC50: 4.44
HCT-116 [4]
  pIC50: < 4.30
Hepatitis C virus [5]
  pEC50: 5.22
Human alphaherpesvirus 1
  Activity: inactive
[6]
  pIC50: 4.55
Human orthopneumovirus
  Activity: inactive
Adenosine kinase [7]
  Activity: 0%
[8]
  CC50 at 72 h: 36.8 to 44 µM
Coxsackievirus B3
  Activity: inactive
A549
  pIC50: < 4.30
Adenosine kinase [9]
  pIC50: < 5.00

## Cn1ccc2c1c1c(-c3ccco3)ncnc1n2[C@@H]1O[C@H](CO)[C@@H](O)[C@H]1O
Hepatitis C virus [1]
  pEC50: < 4.35
MRC5
  pIC50: < 4.30
CCRF-CEM
  pIC50: < 4.30
HepG2
  pIC50: < 4.30
K562
  pIC50: < 4.30
Influenza A virus
  Activity: inactive
HL-60
  pIC50: < 4.30
BJ
  pIC50: < 4.30
HeLa S3
  pIC50: < 4.30
[2]
  pIC50: < 4.30
U2OS
  pIC50: 5.13
Dengue virus type 2
  Activity: inactive
HCT-116 [3]
  pIC50: < 4.30
HCT-116 [4]
  pIC50: < 4.30
Hepatitis C virus [5]
  pEC50: 6.66
Human alphaherpesvirus 1
  Activity: inactive
[6]
  pIC50: < 4.30
Human orthopneumovirus
  Activity: inactive
Adenosine kinase [7]
  Activity: 11%
[8]
  CC50 at 72 h: > 44.4 µM
Coxsackievirus B3
  Activity: inactive
A549
  pIC50: < 4.30
Adenosine kinase [9]
  pIC50: 5.15

## Cn1ccc2c1c1c(-c3ccoc3)ncnc1n2[C@@H]1O[C@H](CO)[C@@H](O)[C@H]1O
Hepatitis C virus [1]
  pEC50: 5.46
MRC5
  pIC50: < 4.30
CCRF-CEM
  pIC50: < 4.30
HepG2
  pIC50: < 4.30
K562
  pIC50: 6.03
Influenza A virus
  Activity: inactive
HL-60
  pIC50: < 4.30
BJ
  pIC50: < 4.30
HeLa S3
  pIC50: < 4.30
[2]
  pIC50: < 4.30
U2OS
  pIC50: 5.62
Dengue virus type 2
  Activity: inactive
HCT-116 [3]
  pIC50: 5.09
HCT-116 [4]
  pIC50: 5.05
Hepatitis C virus [5]
  pEC50: 4.69
Human alphaherpesvirus 1
  Activity: inactive
[6]
  pIC50: < 4.30
Human orthopneumovirus
  Activity: inactive
Adenosine kinase [7]
  Activity: 9%
[8]
  CC50 at 72 h: > 44.4 µM
Coxsackievirus B3
  Activity: inactive
A549
  pIC50: < 4.30
Adenosine kinase [9]
  pIC50: < 5.00

## Cn1ccc2c3c(-c4ccco4)ncnc3n([C@@H]3O[C@H](CO)[C@@H](O)[C@H]3O)c21
Hepatitis C virus [1]
  pEC50: 6.11
MRC5
  pIC50: 5.23
CCRF-CEM
  pIC50: 5.87
HepG2
  pIC50: < 4.30
K562
  pIC50: 5.39
Influenza A virus
  Activity: inactive
HL-60
  pIC50: 5.52
BJ
  pIC50: 5.27
HeLa S3
  pIC50: 5.53
[2]
  pIC50: 5.62
U2OS
  pIC50: 5.46
Dengue virus type 2
  Activity: inactive
HCT-116 [3]
  pIC50: 5.42
HCT-116 [4]
  pIC50: 5.40
Hepatitis C virus [5]
  pEC50: 6.47
Human alphaherpesvirus 1
  Activity: inactive
[6]
  pIC50: 5.66
Human orthopneumovirus
  Activity: inactive
Adenosine kinase [7]
  Activity: 0%
[8]
  CC50 at 72 h: 2.63 to 16.4 µM
Coxsackievirus B3
  Activity: inactive
A549
  pIC50: 5.24
Adenosine kinase [9]
  pIC50: 5.45

## CN(C)c1ncnc2c1c1c(ccn1C)n2[C@@H]1O[C@H](CO)[C@@H](O)[C@H]1O
Hepatitis C virus [1]
  pEC50: < 4.35
MRC5
  pIC50: < 4.30
CCRF-CEM
  pIC50: < 4.30
HepG2
  pIC50: < 4.30
K562
  pIC50: < 4.30
Influenza A virus
  Activity: inactive
HL-60
  pIC50: < 4.30
BJ
  pIC50: < 4.30
HeLa S3
  pIC50: < 4.30
[2]
  pIC50: < 4.30
U2OS
  pIC50: < 4.30
Dengue virus type 2
  Activity: inactive
HCT-116 [3]
  pIC50: < 4.30
HCT-116 [4]
  pIC50: < 4.30
Hepatitis C virus [5]
  pEC50: < 4.35
Human alphaherpesvirus 1
  Activity: inactive
[6]
  pIC50: < 4.30
Human orthopneumovirus
  Activity: inactive
Adenosine kinase [7]
  Activity: 0%
[8]
  CC50 at 72 h: > 44.4 µM
Coxsackievirus B3
  Activity: inactive
A549
  pIC50: < 4.30
Adenosine kinase [9]
  pIC50: < 5.00
